Source: the M2OR odorant receptor database

Key:
Settings in all cases: stereoisomer not certain
OR10G2 (Homo sapiens) = biological target: T1, OR10G2 (Homo sapiens) (UniProt Q8NGC3)
T1 sequence (whole entry): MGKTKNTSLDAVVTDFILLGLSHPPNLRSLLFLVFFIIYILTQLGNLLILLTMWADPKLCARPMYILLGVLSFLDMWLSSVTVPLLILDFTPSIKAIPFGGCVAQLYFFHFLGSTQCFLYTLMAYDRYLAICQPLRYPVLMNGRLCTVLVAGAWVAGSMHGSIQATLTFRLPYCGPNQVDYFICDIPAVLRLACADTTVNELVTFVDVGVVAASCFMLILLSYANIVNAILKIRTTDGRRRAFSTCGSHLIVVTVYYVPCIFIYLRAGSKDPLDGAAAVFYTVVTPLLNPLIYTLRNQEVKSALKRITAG
In short: (§1)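 Each entry records the cell line, G-protein, co-transfected protein and tags used. Methods varied with the source, often transient luciferase assays in mammalian cell lines. A receptor–molecule pair is called responsive (active) if the original authors judged its signal statistically different from baseline and non-responsive (inactive) otherwise.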

OR10G3 (Homo sapiens) = biological target: T2, OR10G3 (Homo sapiens) (UniProt Q8NGC4)
T2 sequence (whole entry): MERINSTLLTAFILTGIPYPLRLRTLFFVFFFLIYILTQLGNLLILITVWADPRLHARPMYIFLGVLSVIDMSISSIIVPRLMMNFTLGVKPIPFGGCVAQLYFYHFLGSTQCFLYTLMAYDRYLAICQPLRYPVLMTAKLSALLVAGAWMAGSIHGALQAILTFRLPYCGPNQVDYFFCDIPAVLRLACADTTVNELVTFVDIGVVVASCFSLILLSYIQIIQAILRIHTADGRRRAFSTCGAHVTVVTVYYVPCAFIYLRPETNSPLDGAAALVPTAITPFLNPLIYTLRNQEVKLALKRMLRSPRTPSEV
In short: as §1

OR10G4 (Homo sapiens) = biological target: T3, OR10G4 (Homo sapiens) (UniProt Q8NGN3)
T3 sequence (whole entry): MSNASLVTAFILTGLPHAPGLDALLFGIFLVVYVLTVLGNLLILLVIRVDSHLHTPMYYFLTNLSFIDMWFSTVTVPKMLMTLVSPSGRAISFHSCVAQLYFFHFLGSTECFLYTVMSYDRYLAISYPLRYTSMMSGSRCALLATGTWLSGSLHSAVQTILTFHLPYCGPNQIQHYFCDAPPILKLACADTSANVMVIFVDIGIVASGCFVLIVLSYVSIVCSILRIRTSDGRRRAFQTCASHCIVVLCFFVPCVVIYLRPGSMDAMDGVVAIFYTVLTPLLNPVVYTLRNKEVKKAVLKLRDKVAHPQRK
In short: as §1

OR10G6 (Homo sapiens) = biological target: T4, OR10G6 (Homo sapiens) (UniProt Q8NH81)
T4 sequence (whole entry): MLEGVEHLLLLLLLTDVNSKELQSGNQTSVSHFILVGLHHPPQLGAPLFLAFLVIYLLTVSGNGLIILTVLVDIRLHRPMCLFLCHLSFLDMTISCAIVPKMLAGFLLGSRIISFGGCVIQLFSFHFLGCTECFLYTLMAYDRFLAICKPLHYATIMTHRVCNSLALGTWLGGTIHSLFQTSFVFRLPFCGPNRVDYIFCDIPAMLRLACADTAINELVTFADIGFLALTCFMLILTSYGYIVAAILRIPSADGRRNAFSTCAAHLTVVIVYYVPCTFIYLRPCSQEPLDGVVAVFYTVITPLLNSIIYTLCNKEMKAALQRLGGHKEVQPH
In short: as §1

OR10G7 (Homo sapiens) = biological target: T5, OR10G7 (Homo sapiens) (UniProt Q8NGN6)
T5 sequence (whole entry): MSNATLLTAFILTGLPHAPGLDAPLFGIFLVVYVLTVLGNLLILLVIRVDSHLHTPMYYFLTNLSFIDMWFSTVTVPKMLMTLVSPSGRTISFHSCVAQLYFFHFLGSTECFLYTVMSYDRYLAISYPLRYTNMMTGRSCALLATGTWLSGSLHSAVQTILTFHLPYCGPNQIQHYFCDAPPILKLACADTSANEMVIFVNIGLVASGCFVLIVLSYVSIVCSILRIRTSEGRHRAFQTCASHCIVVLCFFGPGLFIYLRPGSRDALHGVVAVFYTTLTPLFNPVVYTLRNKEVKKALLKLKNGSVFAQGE
In short: as §1

OR10G8 (Homo sapiens) = biological target: T6, OR10G8 (Homo sapiens) (UniProt Q8NGN5)
T6 sequence (whole entry): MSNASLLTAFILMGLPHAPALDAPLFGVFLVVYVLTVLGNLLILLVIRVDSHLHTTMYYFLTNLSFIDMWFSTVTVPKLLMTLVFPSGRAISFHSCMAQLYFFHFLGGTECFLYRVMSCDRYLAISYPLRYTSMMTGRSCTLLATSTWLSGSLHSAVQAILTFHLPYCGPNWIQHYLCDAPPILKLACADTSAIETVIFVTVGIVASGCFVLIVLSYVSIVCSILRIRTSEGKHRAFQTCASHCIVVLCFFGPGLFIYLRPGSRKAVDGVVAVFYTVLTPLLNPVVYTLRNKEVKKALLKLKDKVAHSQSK
In short: as §1

OR10G9 (Homo sapiens) = biological target: T7, OR10G9 (Homo sapiens) (UniProt Q8NGN4)
T7 sequence (whole entry): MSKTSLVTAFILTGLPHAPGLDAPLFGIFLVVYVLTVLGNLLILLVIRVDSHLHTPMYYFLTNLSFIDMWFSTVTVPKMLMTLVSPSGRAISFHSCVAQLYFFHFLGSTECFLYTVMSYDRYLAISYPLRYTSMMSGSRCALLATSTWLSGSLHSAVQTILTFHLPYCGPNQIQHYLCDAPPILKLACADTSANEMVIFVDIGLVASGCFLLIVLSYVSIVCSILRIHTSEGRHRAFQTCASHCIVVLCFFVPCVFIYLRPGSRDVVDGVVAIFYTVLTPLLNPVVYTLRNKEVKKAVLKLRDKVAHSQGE
In short: as §1

OR10H1 (Homo sapiens) = biological target: T8, OR10H1 (Homo sapiens) (UniProt Q9Y4A9)
T8 sequence (whole entry): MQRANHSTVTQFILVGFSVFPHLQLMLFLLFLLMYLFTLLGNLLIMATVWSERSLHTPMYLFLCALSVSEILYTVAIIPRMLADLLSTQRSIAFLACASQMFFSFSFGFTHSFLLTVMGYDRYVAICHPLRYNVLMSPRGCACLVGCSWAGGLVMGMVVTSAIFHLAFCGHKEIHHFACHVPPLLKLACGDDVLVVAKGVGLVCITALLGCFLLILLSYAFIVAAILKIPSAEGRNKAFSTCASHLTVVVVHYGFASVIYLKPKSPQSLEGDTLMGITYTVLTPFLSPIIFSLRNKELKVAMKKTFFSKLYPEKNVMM
In short: as §1

OR10H2 (Homo sapiens) = biological target: T9, OR10H2 (Homo sapiens) (UniProt O60403)
T9 sequence (whole entry): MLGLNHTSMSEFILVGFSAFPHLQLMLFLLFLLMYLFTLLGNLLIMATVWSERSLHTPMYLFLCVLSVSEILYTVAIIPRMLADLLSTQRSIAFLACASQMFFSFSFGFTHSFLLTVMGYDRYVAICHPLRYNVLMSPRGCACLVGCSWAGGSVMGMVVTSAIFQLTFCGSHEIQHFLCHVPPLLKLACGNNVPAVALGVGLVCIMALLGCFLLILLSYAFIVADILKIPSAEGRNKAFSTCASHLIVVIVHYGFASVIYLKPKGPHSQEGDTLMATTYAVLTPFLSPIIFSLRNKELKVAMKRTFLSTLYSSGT
In short: as §1

OR10H3 (Homo sapiens) = biological target: T10, OR10H3 (Homo sapiens) (UniProt O60404)
T10 sequence (whole entry): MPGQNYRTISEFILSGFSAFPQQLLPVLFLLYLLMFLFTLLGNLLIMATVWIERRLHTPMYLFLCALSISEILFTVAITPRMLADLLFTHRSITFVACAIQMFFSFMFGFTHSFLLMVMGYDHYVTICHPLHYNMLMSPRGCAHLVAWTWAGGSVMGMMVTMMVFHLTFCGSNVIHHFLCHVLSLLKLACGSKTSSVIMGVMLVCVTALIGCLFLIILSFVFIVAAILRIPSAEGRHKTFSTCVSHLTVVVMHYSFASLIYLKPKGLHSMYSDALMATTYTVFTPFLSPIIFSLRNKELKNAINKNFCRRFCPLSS
In short: as §1

OR10H4 (Homo sapiens) = biological target: T11, OR10H4 (Homo sapiens) (UniProt Q8NGA5)
T11 sequence (whole entry): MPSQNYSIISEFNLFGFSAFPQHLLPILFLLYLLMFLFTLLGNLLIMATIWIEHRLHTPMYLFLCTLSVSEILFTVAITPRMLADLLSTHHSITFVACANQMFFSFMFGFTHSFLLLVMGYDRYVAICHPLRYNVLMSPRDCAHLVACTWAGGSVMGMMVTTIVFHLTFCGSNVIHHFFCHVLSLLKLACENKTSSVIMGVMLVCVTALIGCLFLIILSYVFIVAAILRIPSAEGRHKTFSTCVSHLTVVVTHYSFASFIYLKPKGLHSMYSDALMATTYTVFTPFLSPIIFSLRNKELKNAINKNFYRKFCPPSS
In short: as §1

OR10H5 (Homo sapiens) = biological target: T12, OR10H5 (Homo sapiens) (UniProt Q8NGA6)
T12 sequence (whole entry): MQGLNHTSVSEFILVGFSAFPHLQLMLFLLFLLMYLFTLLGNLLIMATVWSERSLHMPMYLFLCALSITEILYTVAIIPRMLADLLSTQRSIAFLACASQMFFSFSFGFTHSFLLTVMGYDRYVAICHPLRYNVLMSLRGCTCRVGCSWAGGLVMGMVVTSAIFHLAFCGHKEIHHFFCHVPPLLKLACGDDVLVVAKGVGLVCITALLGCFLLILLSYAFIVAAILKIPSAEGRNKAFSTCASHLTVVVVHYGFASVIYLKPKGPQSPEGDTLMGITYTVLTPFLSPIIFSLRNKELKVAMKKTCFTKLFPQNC
In short: as §1

OR10J3 (Homo sapiens) = biological target: T13, OR10J3 (Homo sapiens) (UniProt Q5JRS4)
T13 sequence (whole entry): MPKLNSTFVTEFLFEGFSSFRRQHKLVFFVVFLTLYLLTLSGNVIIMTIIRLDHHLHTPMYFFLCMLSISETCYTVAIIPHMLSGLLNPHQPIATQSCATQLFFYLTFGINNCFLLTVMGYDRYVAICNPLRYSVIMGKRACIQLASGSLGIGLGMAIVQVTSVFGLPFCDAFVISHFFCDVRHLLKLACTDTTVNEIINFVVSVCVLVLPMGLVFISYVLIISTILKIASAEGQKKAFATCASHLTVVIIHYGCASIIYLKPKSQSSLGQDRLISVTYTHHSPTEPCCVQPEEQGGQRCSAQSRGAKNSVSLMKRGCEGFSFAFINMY
In short: as §1

OR10J4 (Homo sapiens) = OR10J4 (Homo sapiens) (UniProt P0C629)
OR10J4 (Homo sapiens), sequence (P0C629 whole entry F198I): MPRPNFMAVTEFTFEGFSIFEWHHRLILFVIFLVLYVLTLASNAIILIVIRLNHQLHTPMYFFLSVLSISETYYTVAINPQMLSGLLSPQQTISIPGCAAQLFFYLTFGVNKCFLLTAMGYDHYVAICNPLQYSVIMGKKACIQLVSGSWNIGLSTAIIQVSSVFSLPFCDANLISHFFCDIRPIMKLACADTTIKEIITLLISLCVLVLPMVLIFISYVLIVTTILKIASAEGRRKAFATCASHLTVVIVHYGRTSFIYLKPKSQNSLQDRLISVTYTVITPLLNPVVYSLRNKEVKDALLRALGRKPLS
In short: as §1

OR10J5 (Homo sapiens) = biological target: T14, OR10J5 (Homo sapiens) (UniProt Q8NHC4)
T14 sequence (whole entry): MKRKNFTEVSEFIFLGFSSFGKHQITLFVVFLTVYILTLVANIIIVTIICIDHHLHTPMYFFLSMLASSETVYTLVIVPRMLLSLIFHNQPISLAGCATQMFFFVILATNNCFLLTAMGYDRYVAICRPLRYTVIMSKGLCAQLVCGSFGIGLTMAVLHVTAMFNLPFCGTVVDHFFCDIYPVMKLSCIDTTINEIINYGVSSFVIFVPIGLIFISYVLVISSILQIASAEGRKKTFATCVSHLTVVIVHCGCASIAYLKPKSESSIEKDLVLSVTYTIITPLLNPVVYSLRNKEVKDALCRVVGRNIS
In short: as §1

OR10K1 (Homo sapiens) = biological target: T15, OR10K1 (Homo sapiens) (UniProt Q8NGX5)
T15 sequence (whole entry): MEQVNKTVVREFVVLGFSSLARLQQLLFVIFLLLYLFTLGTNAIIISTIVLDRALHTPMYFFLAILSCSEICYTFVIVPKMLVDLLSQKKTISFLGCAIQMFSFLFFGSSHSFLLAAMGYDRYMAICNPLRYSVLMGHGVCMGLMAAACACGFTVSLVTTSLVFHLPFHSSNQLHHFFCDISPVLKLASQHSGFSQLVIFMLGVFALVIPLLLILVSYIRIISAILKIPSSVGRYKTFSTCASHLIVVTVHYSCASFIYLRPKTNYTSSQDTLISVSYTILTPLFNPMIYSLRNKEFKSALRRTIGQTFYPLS
In short: as §1

OR10K2 (Homo sapiens) = biological target: T16, OR10K2 (Homo sapiens) (UniProt Q6IF99)
T16 sequence (whole entry): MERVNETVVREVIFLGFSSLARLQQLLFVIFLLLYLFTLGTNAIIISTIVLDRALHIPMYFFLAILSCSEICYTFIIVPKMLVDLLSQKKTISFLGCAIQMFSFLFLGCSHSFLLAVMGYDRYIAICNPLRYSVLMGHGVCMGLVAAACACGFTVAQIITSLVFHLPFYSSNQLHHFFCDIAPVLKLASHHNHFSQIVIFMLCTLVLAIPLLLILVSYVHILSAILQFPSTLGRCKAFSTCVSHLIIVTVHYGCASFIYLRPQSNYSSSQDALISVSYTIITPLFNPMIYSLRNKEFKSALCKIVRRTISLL
In short: as §1

OR10P1 (Homo sapiens) = biological target: T17, OR10P1 (Homo sapiens) (UniProt Q8NGE3)
T17 sequence (whole entry): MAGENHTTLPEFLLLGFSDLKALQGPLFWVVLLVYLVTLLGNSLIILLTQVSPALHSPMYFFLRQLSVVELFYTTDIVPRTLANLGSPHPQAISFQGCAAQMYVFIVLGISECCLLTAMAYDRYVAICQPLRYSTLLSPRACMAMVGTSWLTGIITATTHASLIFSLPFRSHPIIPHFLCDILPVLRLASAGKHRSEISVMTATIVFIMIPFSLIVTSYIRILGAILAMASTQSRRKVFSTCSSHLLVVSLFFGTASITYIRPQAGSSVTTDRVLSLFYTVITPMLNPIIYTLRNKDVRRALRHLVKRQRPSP
In short: as §1

OR10Q1 (Homo sapiens) = biological target: T18, OR10Q1 (Homo sapiens) (UniProt Q8NGQ4)
T18 sequence (whole entry): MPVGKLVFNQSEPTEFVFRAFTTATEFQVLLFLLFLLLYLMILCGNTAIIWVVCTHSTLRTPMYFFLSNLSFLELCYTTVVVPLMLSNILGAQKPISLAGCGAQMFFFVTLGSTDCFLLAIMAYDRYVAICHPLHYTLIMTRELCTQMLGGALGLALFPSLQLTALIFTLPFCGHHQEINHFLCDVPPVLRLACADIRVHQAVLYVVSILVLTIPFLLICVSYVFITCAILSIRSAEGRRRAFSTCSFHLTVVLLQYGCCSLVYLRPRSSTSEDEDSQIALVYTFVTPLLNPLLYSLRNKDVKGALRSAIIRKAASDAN
In short: as §1

Measured: odorant receptor agonist call

CC(=O)c1c(C)c([N+](=O)[O-])c(C(C)(C)C)c([N+](=O)[O-])c1C
inactive: all assays above

CCCCCCC(C)=O
inactive: OR10J5 (Homo sapiens)
